Results of several laboratories.
Read-out: cell growth or viability

Structure (SMILES)	cell line	technique	tested at	time	measurement	value
Cc1nc(Nc2ncc(C(=O)Nc3c(C)cccc3Cl)s2)cc(N2CC[C@H](O)C2)n1	SU-DHL-8	ATP luminescence	10 µM	72 h	inhibition	8%
CCCCCCCCCCCCCCCCCCOc1ccc(CC(=O)OCC[N+](C)(C)C)cc1	NCI-H226	SRB	10 µM		inhibition	4.87%
CN(C)CCNC(=O)c1ccc(-c2nc3ccc4[nH]ncc4c3c3c2CCCC3)cc1	U-937			72 h	GI50	0.658 µM
CCCCCCCCCCCCCCCCCCOc1ccccc1CC(=O)OCC[N+]1(C)CCCC1	NCI-H226	SRB	10 µM		inhibition	86.6%
CC(C)(C)c1cnc(CSc2cnc(NC(=O)C3CCN(C(=O)CCCCCCCN4Cc5cc6c(cc5C4)C(=O)N(C4CCC(=O)NC4=O)C6=O)CC3)s2)o1 (stereo not shown)	NCI-H226	MTT			IC50	0.057 µM
CN(C)CCNC(=O)c1ccc(-c2nc3ccc4[nH]ncc4c3c3c2CCCCC3)c(F)c1	U-937			72 h	GI50	1.17 µM
O=C(NO)c1ccc(Cn2cnc3c(Nc4ccc(F)c(Cl)c4)ncnc32)cc1	U-937	MTT		72 h	IC50	2.94 µM
Cc1n[nH]c2ccc3nc(-c4ccc(C(=O)NCCN(C)C)cc4F)c4c(c3c12)CCCCC4	U-937			72 h	GI50	1.64 µM
CN1C(=O)C(=O)c2cc3c(c4c2c1cc1ccccc14)OCO3	HuCC-A1	MTT		75 h	IC50	44.4 µM
O=C(NO)c1ccc(Cn2cnc3c(Nc4ccc(Br)cc4F)ncnc32)cc1	U-937	MTT		72 h	IC50	2.16 µM
Cc1n[nH]c2ccc3nc(-c4ccc(C(=O)NCCN(C)C)cc4)c4c(c3c12)CCCCC4	ML-2			72 h	GI50	1.07 µM
O=C(NO)c1ccc(Cn2cnc3c(Nc4cccc([N+](=O)[O-])c4)ncnc32)cc1	U-937	MTT		72 h	IC50	1.99 µM
CN1CCC(NC2CCc3[nH]c4c(C(N)=O)ccc(-c5ccccc5Cl)c4c3C2)CC1 (stereo not shown)	U-937			96 h	IC50	0.0076 µM
CCCCCCCCCCCCCCCCCCOc1ccccc1CC(=O)OCC[N+](C)(C)C	NCI-H226	SRB	10 µM		inhibition	71.3%
COc1ccc(Nc2ncnc3c2ncn3Cc2ccc(C(=O)Nc3ccccc3N)cc2)cc1	U-937	MTT		72 h	IC50	22.8 µM
COc1cccc2c1C(=O)c1c(O)c3c(c(O)c1C2=O)C[C@@](O)(C(=O)CO)C[C@@H]3O[C@H]1C[C@H](N)[C@H](O)[C@H](C)O1	HuCC-A1	MTT		48 h	IC50	0.86 µM
CCCCCCCCCCCCCCCCCCOc1cccc(CC(=O)OCC[N+]2(C)CCCC2)c1	NCI-H226	SRB	10 µM		inhibition	14.6%
CN(C)CCNC(=O)c1ccc(-c2nc3ccc4[nH]ncc4c3c3c2CCCCC3)cc1	ML-2			72 h	GI50	0.698 µM
CCCCCCCCCCCCCCCCCCOc1cccc(CC(=O)OCC[N+]2(C)CCOCC2)c1	NCI-H226	SRB	10 µM		inhibition	6.29%
CN(C)CCNC(=O)c1ccc(-c2nc3ccc4[nH]ncc4c3c3c2CCCC3)c(F)c1	U-937			72 h	GI50	2.15 µM
CCCCCCCCCCCCCCCCCCOc1ccccc1CC(=O)OCCC[N+](C)(C)C	NCI-H226	SRB	10 µM		inhibition	22%
Cc1n[nH]c2ccc3nc(-c4ccc(C(=O)NCCN(C)C)cc4F)c4c(c3c12)CCCC4	U-937			72 h	GI50	0.183 µM
CC1=CC(=O)c2ccccc2C1=O	HuCC-A1	MTT			IC50	23 µM
C=C1C[C@@]23CC[C@H]4[C@@](C)(CCC[C@@]4(C)C(=O)O)[C@@H]2CC[C@@H]1C3	HuCC-A1	MTT		75 h	IC50	108 µM
CCCCCCCCCCCCCCCCCCOc1ccc(CC(=O)OCC[N+](CC)(CC)CC)cc1	NCI-H226	SRB	10 µM		inhibition	16.1%
CCc1nc(C(N)=O)c(Nc2ccc(N3CCC(N4CCN(C)CC4)CC3)c(OC)c2)nc1NC1CCOCC1	U-937			72 h	GI50	4.39 µM
CCCCCCCCCCCCCCCCCCOCC(COP(=O)([O-])OCC[N+](C)(C)C)OC (stereo not shown)	NCI-H226	SRB	10 µM		inhibition	6.1%
COc1cccc2c1C(=O)c1c(O)c3c(c(O)c1C2=O)C[C@@](O)(C(=O)CO)C[C@@H]3O[C@H]1C[C@H](N)[C@H](O)[C@H](C)O1	U-937			96 h	IC50	0.0222 µM
